According to ChEMBL document CHEMBL2086277, “Pyridonepezils, new dual AChE inhibitors as potential drugs for the treatment of Alzheimer's disease: synthesis, biological assessment, and molecular modeling” (Eur J Med Chem, 2012):
pIC50: −log10 of the molar value.

Legend:
Acetylcholinesterase [1] = molecular target: T1, Acetylcholinesterase (Homo sapiens, UniProt P22303); assay: Inhibition of human erythrocyte AChE using acetylthiocholine as substrate by Ellman method
Cholinesterase [2] = molecular target: Cholinesterase (Homo sapiens, UniProt P06276); assay: Inhibition of human serum BChE using butyrylthiocholine as substrate by Ellman method
Chain of Cholinesterase (Homo sapiens, UniProt P06276) (P06276 whole entry): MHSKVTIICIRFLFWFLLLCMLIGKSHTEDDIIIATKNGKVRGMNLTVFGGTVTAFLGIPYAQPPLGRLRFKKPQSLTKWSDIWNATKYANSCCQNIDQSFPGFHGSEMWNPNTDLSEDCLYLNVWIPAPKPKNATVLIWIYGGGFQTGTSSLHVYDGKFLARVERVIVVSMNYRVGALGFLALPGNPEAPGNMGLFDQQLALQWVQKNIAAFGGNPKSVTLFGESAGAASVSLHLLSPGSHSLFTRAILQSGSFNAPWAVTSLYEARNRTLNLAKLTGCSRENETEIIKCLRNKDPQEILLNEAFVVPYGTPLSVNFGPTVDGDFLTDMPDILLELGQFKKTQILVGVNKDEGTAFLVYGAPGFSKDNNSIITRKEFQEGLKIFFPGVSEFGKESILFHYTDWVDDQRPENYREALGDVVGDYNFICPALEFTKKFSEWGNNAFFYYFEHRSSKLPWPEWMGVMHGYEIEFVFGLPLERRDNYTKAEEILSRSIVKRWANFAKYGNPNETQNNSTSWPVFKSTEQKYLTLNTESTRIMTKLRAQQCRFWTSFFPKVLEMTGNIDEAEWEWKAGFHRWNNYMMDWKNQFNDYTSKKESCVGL
Method in brief: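 IC50 is the concentration giving 50% inhibition of human BuChE, reported as mean ± SEM of three independent experiments.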

[3] = Permeability of the compound in PBS/ethanol at 1 mg/ml after 4 hrs by PAMPA; assay type: ADME; settings: for Papp at 4 h, 1 mg/ml: PAMPA, read-out: permeability
Method in brief: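 PAMPA-BBB: permeability (Pe) measured through a porcine brain lipid extract membrane, using PBS:EtOH (70:30) as the medium. The assay was validated against 15 commercial drugs by correlating measured with reported Pe values. Data are mean ± SD of three independent experiments.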

Acetylcholinesterase [4] = molecular target: T1, Acetylcholinesterase; assay: Ratio of donepezil IC50 to compound IC50 for human erythrocyte AChE using acetylthiocholine as substrate by Ellman method
Cholinesterase [5] = molecular target: Cholinesterase (Equus caballus, UniProt P81908); assay: Inhibition of equine BChE
Chain of Cholinesterase (Equus caballus, UniProt P81908) (P81908 whole entry): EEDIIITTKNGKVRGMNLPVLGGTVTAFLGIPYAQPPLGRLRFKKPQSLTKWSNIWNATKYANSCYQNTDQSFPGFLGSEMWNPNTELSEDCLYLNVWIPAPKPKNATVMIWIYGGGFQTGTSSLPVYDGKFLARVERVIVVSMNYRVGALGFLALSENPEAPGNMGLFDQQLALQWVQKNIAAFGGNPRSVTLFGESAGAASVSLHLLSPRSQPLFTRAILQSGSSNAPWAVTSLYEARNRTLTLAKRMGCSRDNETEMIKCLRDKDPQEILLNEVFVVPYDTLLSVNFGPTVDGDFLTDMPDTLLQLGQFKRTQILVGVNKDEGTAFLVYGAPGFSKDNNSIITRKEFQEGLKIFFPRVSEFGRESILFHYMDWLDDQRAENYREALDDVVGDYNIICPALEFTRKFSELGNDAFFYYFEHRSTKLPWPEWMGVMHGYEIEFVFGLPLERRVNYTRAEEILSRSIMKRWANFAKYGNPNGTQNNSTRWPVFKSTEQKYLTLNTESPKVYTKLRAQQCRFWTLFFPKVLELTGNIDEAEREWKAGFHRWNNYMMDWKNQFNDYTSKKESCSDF

T1 sequence (P22303 whole entry): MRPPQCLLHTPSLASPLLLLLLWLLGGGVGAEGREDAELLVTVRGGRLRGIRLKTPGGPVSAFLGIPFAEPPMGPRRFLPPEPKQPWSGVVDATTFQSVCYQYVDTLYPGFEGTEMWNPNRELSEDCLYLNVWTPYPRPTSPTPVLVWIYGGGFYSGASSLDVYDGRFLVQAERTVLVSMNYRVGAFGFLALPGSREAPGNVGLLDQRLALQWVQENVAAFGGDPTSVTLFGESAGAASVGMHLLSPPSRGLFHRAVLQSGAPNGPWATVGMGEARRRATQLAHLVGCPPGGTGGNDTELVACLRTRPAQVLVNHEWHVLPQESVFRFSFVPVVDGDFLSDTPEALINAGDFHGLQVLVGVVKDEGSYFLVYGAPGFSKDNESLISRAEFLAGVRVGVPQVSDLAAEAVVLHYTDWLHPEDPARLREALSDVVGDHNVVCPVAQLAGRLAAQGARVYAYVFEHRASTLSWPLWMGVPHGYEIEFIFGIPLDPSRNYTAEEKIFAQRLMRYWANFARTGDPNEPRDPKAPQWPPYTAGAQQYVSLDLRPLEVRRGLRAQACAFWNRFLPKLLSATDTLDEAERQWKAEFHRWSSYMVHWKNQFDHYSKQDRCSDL

Compound | pIC50 (Acetylcholinesterase [1]) | pIC50 (Cholinesterase [2]) | Papp at 4 h, 1 mg/ml [3] | Ratio IC50 (Acetylcholinesterase [4]) | pIC50 (Cholinesterase [5]) | permeability ([3]; pampa, 4 h)
N#Cc1cc(C#N)c(NCCC2CCN(Cc3ccccc3)CC2)nc1N | 6.66 | 6.59 | 14.4 ×10⁻⁶ cm/s | – | – | –
N#Cc1cc(C#N)c(NCCCC2CCN(Cc3ccccc3)CC2)nc1N | 8.03 | 5.18 | 20.8 ×10⁻⁶ cm/s | 1.4 | – | –
N#Cc1cc(C#N)c(NCCCCC2CCN(Cc3ccccc3)CC2)nc1N | 7.15 | 5.77 | 21.2 ×10⁻⁶ cm/s | – | – | –
N#Cc1c(N)nc(NCCC2CCN(Cc3ccccc3)CC2)c(C#N)c1-c1ccccc1 | 6.41 | 6.17 | 34 ×10⁻⁶ cm/s | – | – | –
N#Cc1c(N)nc(NCCCCC2CCN(Cc3ccccc3)CC2)c(C#N)c1-c1ccccc1 | 6.92 | 6.24 | 25.7 ×10⁻⁶ cm/s | – | – | –
N#Cc1c(N)nc(NCCCC2CCN(Cc3ccccc3)CC2)c(C#N)c1-c1ccccc1 | 6.62 | 5.82 | 31.6 ×10⁻⁶ cm/s | – | – | –
N#Cc1cc(C#N)c(NC2CCN(Cc3ccccc3)CC2)nc1N | 5.51 | < 5.00 | 17 ×10⁻⁶ cm/s | – | – | –
N#Cc1cc(C#N)c(N2CCCC2)nc1N | – | – | – | – | < 5.00 | –
N#Cc1c(N)nc(NC2CCN(Cc3ccccc3)CC2)c(C#N)c1-c1ccccc1 | 5.06 | < 5.00 | – | – | – | ND(Insoluble)
